Measurements: ChEMBL document CHEMBL3232822, “Synthesis of novel spiropyrazoline oxindoles and evaluation of cytotoxicity in cancer cell lines” (Eur J Med Chem, 2014)

Tests used:
MCF7 = test: Cytotoxicity against human HER2-deficient MCF7 cells expressing estrogen receptor after 48 hrs by MTT assay; format: functional; details: MCF7, 48 h
Method in brief: (§1)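 Cells (HEK 293T, MCF-7, MDA-MB-231 from ATCC) seeded the day before in medium with serum, penicillin G, streptomycin and 2 mM L-glutamine. Compounds in DMSO, serially diluted in medium, final DMSO ≤0.5% (v/v), same in controls. 48 h at 37 °C, 5% CO2. MTT 3 h, formazan dissolved in DMSO, A570. Triplicates, ≥3 experiments. GI50 from % viable cells.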

MDA-MB-231 = test: Cytotoxicity against human HER2/estrogen receptor-deficient MDA-MB-231 cells after 48 hrs by MTT assay; format: functional; details: MDA-MB-231, 48 h; method in brief: as §1
[1] = Cytotoxicity against HEK293T cells after 48 hrs by MTT assay; format: cell-based, HEK-293T; details: human; method in brief: as §1
HEK-293T = test: Selectivity index, ratio of GI50 for HEK293T cells to GI50 for human HER2-deficient MCF7 cells; format: functional
[2] = Solubility of the compound at 100 uM; format: physicochemical

Compound	GI50 (MCF7)	GI50 (MDA-MB-231)	GI50 at 48 h [1]	RatioGI50 (HEK-293T)	solubility [2]
O=C1Nc2cc(Cl)ccc2[C@]12[C@@H](c1ccccc1)C(c1ccccc1)=NN2c1ccccc1	27.1 µM	> 50 µM	> 50 µM	>2	Insoluble
O=C(c1ccccc1)[C@H]1C(c2ccccc2)=NN(c2ccccc2)[C@]12C(=O)Nc1ccc(Cl)cc12	> 100 µM				
COc1ccc(C2=NN(c3ccccc3)[C@]3(C(=O)Nc4cc(Br)ccc43)[C@H]2c2ccccc2)cc1	7 µM	28.6 µM	> 100 µM	>14	
COc1ccc(C2=NN(c3ccccc3)[C@]3(C(=O)Nc4c(Cl)cccc43)[C@H]2c2ccccc2)cc1	11.5 µM	> 100 µM	> 100 µM	>8	
O=C1Nc2ccc(Br)cc2[C@]12[C@@H](c1ccccc1)C(c1ccccc1)=NN2c1ccccc1	7.3 µM	> 100 µM	> 100 µM	>13	
CC(C)(C)C1=NN(c2ccccc2)[C@]2(C(=O)Nc3c(Cl)cccc32)[C@H]1c1ccccc1	8.6 µM	6.4 µM	17.8 µM	2	
COc1ccc(C2=NN(c3ccccc3)[C@]3(C(=O)Nc4ccc(Cl)cc43)[C@H]2c2ccccc2)cc1	33.9 µM				
COc1ccc(C2=NN(c3ccccc3)[C@]3(C(=O)Nc4cc(Cl)ccc43)[C@H]2c2ccccc2)cc1	42.6 µM				
O=C1Nc2ccc(Cl)cc2[C@]12[C@@H](c1ccccc1)C(c1ccccc1)=NN2c1ccccc1	37.7 µM				
CC(C)(C)C1=NN(c2ccccc2)[C@]2(C(=O)Nc3cc(Cl)ccc32)[C@H]1c1ccccc1	21.7 µM	> 50 µM	> 50 µM	>2	Insoluble
O=C1Nc2cc(Br)ccc2[C@]12[C@@H](c1ccccc1)C(c1ccccc1)=NN2c1ccccc1	9.6 µM	8.3 µM	28.9 µM	3	
O=C1Nc2ccccc2[C@]12[C@@H](c1ccccc1)C(c1ccccc1)=NN2c1ccccc1	> 100 µM				
CC(C)(C)C1=NN(c2ccccc2)[C@]2(C(=O)Nc3cc(Br)ccc32)[C@H]1c1ccccc1	8.5 µM	15 µM	20.9 µM	2.5	
O=C1Nc2ccc(Cl)cc2[C@]12CC(c1ccccc1)=NN2	> 100 µM				
O=C1Nc2ccc(Br)cc2[C@]12CC(c1ccccc1)=NN2	> 100 µM				
COc1ccc([C@H]2C(c3ccccc3)=NN(c3ccccc3)[C@]23C(=O)Nc2cc(Cl)ccc23)cc1	> 100 µM				
O=C1Nc2ccccc2[C@]12CC(c1ccccc1)=NN2	> 100 µM				
CCOC(=O)[C@H]1C(c2ccccc2)=NN(c2ccccc2)[C@]12C(=O)Nc1ccc(Cl)cc12	> 100 µM				
